Results taken from ChEMBL document CHEMBL3352237, “Synthesis and biological evaluation of novel peptide BF2 as an antibacterial agent against clinical isolates of vancomycin-resistant enterococci” (J Med Chem, 2014).

Legend:
Enterococcus faecalis [1] = assay: Bactericidal activity against vancomycin-resistant Enterococcus faecalis clinical isolate 27728 after 24 hrs by two-fold serial dilution method; assay type: functional; details: isolate 27728, 24 h
Enterococcus faecalis [2] = assay: Bactericidal activity against vancomycin-resistant Enterococcus faecalis clinical isolate 5648 after 24 hrs by two-fold serial dilution method; assay type: functional; details: isolate 5648, 24 h
Enterococcus faecium [3] = assay: Bactericidal activity against vancomycin-resistant Enterococcus faecium clinical isolate 10177 after 24 hrs by two-fold serial dilution method; assay type: functional; details: isolate 10177, 24 h
Enterococcus faecium [4] = assay: Bactericidal activity against vancomycin-resistant Enterococcus faecium clinical isolate 151495 after 24 hrs by two-fold serial dilution method; assay type: functional; details: isolate 151495, 24 h
Enterococcus faecium [5] = assay: Bactericidal activity against vancomycin-resistant Enterococcus faecium clinical isolate 5396 after 24 hrs by two-fold serial dilution method; assay type: functional; details: isolate 5396, 24 h
Enterococcus faecium [6] = assay: Bactericidal activity against vancomycin-resistant Enterococcus faecium clinical isolate 31386 after 24 hrs by two-fold serial dilution method; assay type: functional; details: isolate 31386, 24 h
Enterococcus faecium [7] = assay: Bactericidal activity against vancomycin-resistant Enterococcus faecium clinical isolate 3864 after 24 hrs by two-fold serial dilution method; assay type: functional; details: isolate 3864, 24 h
Enterococcus faecium [8] = assay: Bactericidal activity against vancomycin-resistant Enterococcus faecium clinical isolate […] after 24 hrs by two-fold serial dilution method; assay type: functional; details: isolate 27/1691, 24 h
Enterococcus faecium [9] = assay: Bactericidal activity against vancomycin-resistant Enterococcus faecium clinical isolate 27/221 after 24 hrs by two-fold serial dilution method; assay type: functional; details: isolate 27/221, 24 h
Enterococcus faecium [10] = assay: Bactericidal activity against vancomycin-resistant Enterococcus faecium clinical isolate 147969 after 24 hrs by two-fold serial dilution method; assay type: functional; details: isolate 147969, 24 h
Enterococcus faecium [11] = assay: Bactericidal activity against vancomycin-resistant Enterococcus faecium clinical isolate 18906 after 24 hrs by two-fold serial dilution method; assay type: functional; details: isolate 18906, 24 h
Enterococcus faecium [12] = assay: Bactericidal activity against vancomycin-resistant Enterococcus faecium clinical isolate 13246 after 24 hrs by two-fold serial dilution method; assay type: functional; details: isolate 13246, 24 h
[13] = Hemolytic activity against human RBC at MIC after 1 hr by spectrophotometry; assay type: ADME, cell-based; details: erythrocyte
HEK293 = assay: Cytotoxicity against HEK293 cells at 100 to 400 uM after 48 to 72 hrs by MTT assay; assay type: cell-based; details: human, hek293, 400 µM
Enterococcus [14] = assay: Antibacterial activity against vancomycin-resistant Enterococcus ATCC 51299 after 18 to 20 hrs by checkerboard titration method in presence of vancomycin; assay type: functional
Enterococcus [15] = assay: Antibacterial activity against vancomycin-resistant Enterococcus clinical isolate after 18 to 20 hrs by checkerboard titration method in presence of linezolid; assay type: functional
Enterococcus [16] = assay: Antibacterial activity against Enterococcus infected in Wistar albino rat assessed as reduction in cell count at MIC, iv after 1 hr relative to control; assay type: functional; set-up: scale not given: the % may be the effect or the level left
Method in brief: (§1)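 Female Wistar albino rats, 40−45 days old, 125−150 g, 5 groups of 3. Enterococci were grown to log phase in MH broth, centrifuged at 1000g for 15 min, and diluted in PBS to 4 × 10^6 CFU/mL. Rats were inoculated i.v. and treated i.v. 1 h later with 12.5, 25 or 37.5 mg/kg peptide, PBS vehicle, or linezolid 25 mg/kg. Tail-vein blood taken 1 h post-treatment was plated on blood agar, incubated overnight at 37 °C, and colonies counted.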

Enterococcus [17] = assay: Antibacterial activity against Enterococcus infected in Wistar albino rat assessed as reduction in cell count at 3 times MIC, iv after 1 hr relative to control; assay type: functional; set-up: scale not given: the % may be the effect or the level left; method in brief: as §1
Rattus norvegicus = assay: Toxicity in Wistar albino rat infected with Enterococcus at MIC to 3 times MIC, iv; assay type: organism-based; details: in vivo
Enterococcus [18] = assay: Antibacterial activity against vancomycin-resistant Enterococcus ATCC 29212 after overnight incubation by two-fold serial dilution method; assay type: functional
Enterococcus faecalis [19] = assay: Antibacterial activity against vancomycin-resistant Enterococcus faecalis clinical isolate 7670 after overnight incubation by two-fold serial dilution method; assay type: functional
Enterococcus faecalis [20] = assay: Antibacterial activity against vancomycin-resistant Enterococcus faecalis clinical isolate 7077 after overnight incubation by two-fold serial dilution method; assay type: functional
Enterococcus faecalis [21] = assay: Antibacterial activity against vancomycin-resistant Enterococcus faecalis clinical isolate 7079 after overnight incubation by two-fold serial dilution method; assay type: functional
Enterococcus faecalis [22] = assay: Antibacterial activity against vancomycin-resistant Enterococcus faecalis clinical isolate 7846 after overnight incubation by two-fold serial dilution method; assay type: functional
Enterococcus faecalis [23] = assay: Antibacterial activity against vancomycin-resistant Enterococcus faecalis clinical isolate 6093 after overnight incubation by two-fold serial dilution method; assay type: functional
Enterococcus faecalis [24] = assay: Antibacterial activity against vancomycin-resistant Enterococcus faecalis clinical isolate 22/203 after overnight incubation by two-fold serial dilution method; assay type: functional
Enterococcus faecalis [25] = assay: Antibacterial activity against vancomycin-resistant Enterococcus faecalis clinical isolate 387702 after overnight incubation by two-fold serial dilution method; assay type: functional
Enterococcus faecium [26] = assay: Antibacterial activity against vancomycin-resistant Enterococcus faecium clinical isolate 17301 after overnight incubation by two-fold serial dilution method; assay type: functional
Enterococcus faecium [27] = assay: Antibacterial activity against vancomycin-resistant Enterococcus faecium clinical isolate 23/240 after overnight incubation by two-fold serial dilution method; assay type: functional
Enterococcus faecium [28] = assay: Antibacterial activity against vancomycin-resistant Enterococcus faecium clinical isolate 10177 after overnight incubation by two-fold serial dilution method; assay type: functional
Enterococcus faecium [29] = assay: Antibacterial activity against vancomycin-resistant Enterococcus faecium clinical isolate 5396 after overnight incubation by two-fold serial dilution method; assay type: functional
Enterococcus faecium [30] = assay: Antibacterial activity against vancomycin-resistant Enterococcus faecium clinical isolate 31176 after overnight incubation by two-fold serial dilution method; assay type: functional
Enterococcus faecium [31] = assay: Antibacterial activity against vancomycin-resistant Enterococcus faecium clinical isolate 27/16917 after overnight incubation by two-fold serial dilution method; assay type: functional; details: isolate 27/1691
Enterococcus faecium [32] = assay: Antibacterial activity against vancomycin-resistant Enterococcus faecium clinical isolate 27/221 after overnight incubation by two-fold serial dilution method; assay type: functional
Enterococcus faecium [33] = assay: Antibacterial activity against vancomycin-resistant Enterococcus faecium clinical isolate 8/224 after overnight incubation by two-fold serial dilution method; assay type: functional
Enterococcus faecium [34] = assay: Antibacterial activity against vancomycin-resistant Enterococcus faecium clinical isolate 29/203 after overnight incubation by two-fold serial dilution method; assay type: functional
Enterococcus faecium [35] = assay: Antibacterial activity against vancomycin-resistant Enterococcus faecium clinical isolate 30/48 after overnight incubation by two-fold serial dilution method; assay type: functional
Enterococcus [36] = assay: Bactericidal activity against vancomycin-resistant Enterococcus ATCC 51299 after 24 hrs by two-fold serial dilution method; assay type: functional; details: ATCC 51299, 24 h
Enterococcus faecalis [37] = assay: Bactericidal activity against vancomycin-resistant Enterococcus faecalis clinical isolate 22626 after 24 hrs by two-fold serial dilution method; assay type: functional; details: isolate 22626, 24 h
Enterococcus faecalis [38] = assay: Bactericidal activity against vancomycin-resistant Enterococcus faecalis clinical isolate 7846 after 24 hrs by two-fold serial dilution method; assay type: functional; details: isolate 7846, 24 h
Enterococcus faecalis [39] = assay: Bactericidal activity against vancomycin-resistant Enterococcus faecalis clinical isolate 5642 after 24 hrs by two-fold serial dilution method; assay type: functional; details: isolate 5642, 24 h
Enterococcus faecalis [40] = assay: Bactericidal activity against vancomycin-resistant Enterococcus faecalis clinical isolate 6093 after 24 hrs by two-fold serial dilution method; assay type: functional; details: isolate 6093, 24 h
Enterococcus faecalis [41] = assay: Bactericidal activity against vancomycin-resistant Enterococcus faecalis clinical isolate 387702 after 24 hrs by two-fold serial dilution method; assay type: functional; details: isolate 387702, 24 h

## H-RWRLLLLKKH-OH
Enterococcus faecalis [1]
  MBC: 25 µg/mL
Enterococcus faecalis [2]
  MBC: 25 µg/mL
Enterococcus faecium [3]
  MBC: 25 µg/mL
Enterococcus faecium [4]
  MBC: 25 µg/mL
Enterococcus faecium [5]
  MBC: 25 µg/mL
Enterococcus faecium [6]
  MBC: 25 µg/mL
Enterococcus faecium [7]
  MBC: 25 µg/mL
Enterococcus faecium [8]
  MBC: 25 µg/mL
Enterococcus faecium [9]
  MBC: 25 µg/mL
Enterococcus faecium [10]
  MBC: 25 µg/mL
Enterococcus faecium [11]
  MBC: 25 µg/mL
Enterococcus faecium [12]
  MBC: 25 µg/mL
[13]
  Activity: Non-toxic
HEK293
  Activity: Non-toxic
Enterococcus [14]
  fractional inhibitory concentration index (FICI): 0.06
Enterococcus [15]
  fractional inhibitory concentration index (FICI): 2
Enterococcus [16]
  Activity: 73%
Enterococcus [17]
  Activity: 82%
Rattus norvegicus
  Activity: Non-toxic
Enterococcus [18]
  MIC: 25 µg/mL
Enterococcus faecalis [19]
  MIC: 12.5 µg/mL
Enterococcus faecalis [20]
  MIC: 12.5 µg/mL
Enterococcus faecalis [21]
  MIC: 12.5 µg/mL
Enterococcus faecalis [22]
  MIC: 12.5 µg/mL
Enterococcus faecalis [23]
  MIC: 12.5 µg/mL
Enterococcus faecalis [24]
  MIC: 12.5 µg/mL
Enterococcus faecalis [25]
  MIC: 6.25 µg/mL
Enterococcus faecium [26]
  MIC: 6.25 µg/mL
Enterococcus faecium [27]
  MIC: 12.5 µg/mL
Enterococcus faecium [28]
  MIC: 12.5 µg/mL
Enterococcus faecium [29]
  MIC: 6.25 µg/mL
Enterococcus faecium [30]
  MIC: 6.25 µg/mL
Enterococcus faecium [31]
  MIC: 12.5 µg/mL
Enterococcus faecium [32]
  MIC: 12.5 µg/mL
Enterococcus faecium [33]
  MIC: 12.5 µg/mL
Enterococcus faecium [34]
  MIC: 12.5 µg/mL
Enterococcus faecium [35]
  MIC: 12.5 µg/mL
Enterococcus [36]
  MBC: 25 µg/mL
Enterococcus faecalis [37]
  MBC: 25 µg/mL
Enterococcus faecalis [38]
  MBC: 25 µg/mL
Enterococcus faecalis [39]
  MBC: 25 µg/mL
Enterococcus faecalis [40]
  MBC: 25 µg/mL
Enterococcus faecalis [41]
  MBC: 25 µg/mL
